Results on five compounds are retold here after publication PMC7111275 (European Journal of Medicinal Chemistry, 2013).

One series deals with HIV. As to the kind of experiment: Anti-HIV activity in cellular assay. It is filed as cell-based. The settings on record: Human immunodeficiency virus 1, read-out: Anti-HIV activity EC90.
Series [1] concerns PBMC, human lymphoblastoid CEM and Vero cells. As to the kind of experiment: Cytotoxicity testing in PBMC, CEM and Vero cells. The settings on record: at 100 μM. It is filed as cell-based.
Series [2] concerns hepatitis C virus (HCV) replicon in Huh 7 cells. In words: Subgenomic HCV replicon system in Huh 7 cells. It is filed as cell-based. The settings on record: 10 μM. A digest of the protocol:
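Huh 7 Clone B cells carrying subgenomic HCV replicon RNA were seeded at 3000 cells/well and given test compound at 10 μM in triplicate immediately after seeding. After 5 days at 37 °C in 5% CO2, total RNA was extracted. Replicon RNA was measured against an rRNA internal control by one-step multiplex real-time RT-PCR. ΔCt was taken versus the no-drug control, where ΔCt 3.3 = 1-log reduction; rRNA ΔCt gave cytotoxicity. 2′-C-Me-C at 10 μM served as the control.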

In another series the test system is Hel cells. The note with it: at 100 μM, Hel cell cultures.

On to `CC(C)(C)C(=O)OCOP(=O)(C/C=C/Cn1ccc(N)nc1=O)OCOC(=O)C(C)(C)C` [Compound 8a, (E)-N^1-(4′-Bis(POM)phosphinyl-2′-butenyl)-cytosine], for which the EC90 in the series on HIV was more than 100 µM. The “Cytotoxicity (in words)” value in series [1] is reported as “without significant cytotoxicity”. For the same compound, in series [2], the “Anti-HCV activity (in words)” value was “pronounced anti-HCV activity”.

In the case of `COC(=O)c1nccn(C/C=C/CP(=O)(OCOC(=O)C(C)(C)C)OCOC(=O)C(C)(C)C)c1=O` [Compound 13, (E)-N^1-(4′-Bis(POM)-phosphinylbut-2′-enyl)-3-oxo-pyrazine-2-methylester], the “Cytotoxicity (in words)” value in series [1] is listed as “without significant cytotoxicity”. In series [2], the “Anti-HCV activity (in words)” value was “pronounced anti-HCV activity”.

As to `CC(C)(C)C(=O)OCOP(=O)(C/C=C/Cn1ccnc(C(N)=O)c1=O)OCOC(=O)C(C)(C)C` [Compound 14, (E)-N^1-(4′-Bis(POM)-phosphinylbut-2′-enyl)-3-oxo-pyrazine-2-carboxamide], the “Cytotoxicity (in words)” value in series [1] is given as “without significant cytotoxicity”. The “Anti-HCV activity (in words)” value in series [2] was “pronounced anti-HCV activity”.

Turning to `CC(C)(C)C(=O)OCOP(=O)(C/C=C/Cn1cc(C(=O)O)nn1)OCOC(=O)C(C)(C)C` [Compound 24, (E)-1-(4′-Bis(POM)-phosphinylbut-2′-enyl)-4-(carboxylic acid)-1,2,3-triazole], the “Cytotoxicity (in words)” value in series [1] is “without significant cytotoxicity”. Moreover, in series [2], the “Anti-HCV activity (in words)” value is “pronounced anti-HCV activity”.

As to `CC(C)(C)C(=O)OCOP(=O)(C/C=C/Cn1cc(CO)nn1)OCOC(=O)C(C)(C)C` [Compound 31, (E)-1-(4′-Bis(POM)-phosphinylbut-2′-enyl)-4-(hydroxymethyl)-1,2,3-triazole], in the series with Hel cells, the “Cytotoxicity (in words)” value was “no observed cytotoxicity”.

For orientation: EC90 means the concentration needed for an effect of 90%.
